From ChEMBL document CHEMBL5705888, “Substrate specificity and inhibitors of LRRK2, a protein kinase mutated in Parkinson's disease” (Biochem J, 2009)
Active and inactive are the calls of the source. No cut-off for these calls is given here.

Assays:
[1] = biological target: Leucine-rich repeat serine/threonine-protein kinase 2 (Homo sapiens, UniProt Q5S007); test: Inhibition of LRRK2 (unknown origin) at 10 uM incubated for 30 mins in presence of [gamma-33P]ATP by multidrop micro reagent based assay relative to control
[2] = biological target: Ephrin type-A receptor 2 (Homo sapiens) (UniProt P29317); test: Inhibition of EPH A2 (unknown origin) at 10 uM incubated for 30 mins in presence of [gamma-33P]ATP by multidrop micro reagent based assay relative to control; values are per cent of control
[3] = biological target: Mitogen-activated protein kinase 8 (Homo sapiens) (UniProt P45983); test: Inhibition of JNK1 (unknown origin) at 10 uM incubated for 30 mins in presence of [gamma-33P]ATP by multidrop micro reagent based assay relative to control; values are per cent of control
[4] = biological target: Serine/threonine-protein kinase 26 (Homo sapiens) (UniProt Q9P289); test: Inhibition of MST4 (unknown origin) at 10 uM incubated for 30 mins in presence of [gamma-33P]ATP by multidrop micro reagent based assay relative to control
Summary of the method: (§1)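 Single-concentration screen across a panel of 85 protein kinases. Activity is expressed as a percentage of control incubations run without inhibitor.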

[5] = biological target: Serine/threonine-protein kinase Nek6 (Homo sapiens) (UniProt Q9HC98); test: Residual activity of NEK6 (unknown origin) at 10 uM incubated for 30 mins in presence of [gamma-33P]ATP by multidrop micro reagent based assay relative to control
[6] = biological target: MAP kinase-interacting serine/threonine-protein kinase 1 (Homo sapiens) (UniProt Q9BUB5); test: Inhibition of MNK1 (unknown origin) at 10 uM incubated for 30 mins in presence of [gamma-33P]ATP by multidrop micro reagent based assay relative to control; summary of the method: as §1
[7] = biological target: Serine/threonine-protein kinase D1 (Homo sapiens) (UniProt Q15139); test: Residual activity of PKD1 (unknown origin) at 10 uM incubated for 30 mins in presence of [gamma-33P]ATP by multidrop micro reagent based assay relative to control
[8] = biological target: Protein kinase C alpha type (Homo sapiens) (UniProt P17252); test: Inhibition of PKCalpha (unknown origin) at 10 uM incubated for 30 mins in presence of [gamma-33P]ATP by multidrop micro reagent based assay relative to control; values are per cent of control
[9] = biological target: Mitogen-activated protein kinase 13 (Homo sapiens) (UniProt O15264); test: Residual activity of p38delta MAPK (unknown origin) at 10 uM incubated for 30 mins in presence of [gamma-33P]ATP by multidrop micro reagent based assay relative to control
[10] = biological target: Tyrosine-protein kinase SYK (Homo sapiens) (UniProt P43405); test: Inhibition of SYK (unknown origin) at 10 uM incubated for 30 mins in presence of [gamma-33P]ATP by multidrop micro reagent based assay relative to control; values are per cent of control
[11] = biological target: Casein kinase 2 (Homo sapiens) (UniProt P67870+P68400+P19784+Q8NEV1); test: Inhibition of CK2 (unknown origin) at 1 uM incubated for 30 mins in presence of [gamma-33P]ATP by multidrop micro reagent based assay relative to control; values are per cent of control
[12] = biological target: Leucine-rich repeat serine/threonine-protein kinase 2 (Mus musculus) (UniProt Q5S006); test: Inhibition of LRRK2 in mouse Swiss-3T3 cells at 2 uM using Nictide as substrate by immunoblot analysis; type: cell-based
[13] = biological target: Leucine-rich repeat serine/threonine-protein kinase 2 (Homo sapiens, UniProt Q5S007, A2016T/G2019S); test: Inhibition of GST-tagged LRRK2 G2019S/A2016T mutant (1326 to 2527 residues) (unknown origin) in presence of ATP
[14] = species: Homo sapiens; test: Inhibition of CDK2/cyclin A (unknown origin) at 10 uM incubated for 30 mins in presence of [gamma-33P]ATP by multidrop micro reagent based assay relative to control
[15] = biological target: Serine/threonine-protein kinase Chk1 (Homo sapiens) (UniProt O14757); test: Inhibition of CHK1 (unknown origin) at 1 uM incubated for 30 mins in presence of [gamma-33P]ATP by multidrop micro reagent based assay relative to control; values are per cent of control
[16] = biological target: Serine/threonine-protein kinase pim-2 (Homo sapiens) (UniProt Q9P1W9); test: Inhibition of PIM2 (unknown origin) at 1 uM incubated for 30 mins in presence of [gamma-33P]ATP by multidrop micro reagent based assay relative to control; values are per cent of control
[17] = biological target: Leucine-rich repeat serine/threonine-protein kinase 2 (Mus musculus) (UniProt Q5S006); test: Inhibition of LRRK2 in mouse Swiss-3T3 cells at 10 uM using Nictide as substrate by immunoblot analysis; type: cell-based
[18] = biological target: T1, Mitogen-activated protein kinase kinase kinase kinase 2 (Homo sapiens) (UniProt Q12851); test: Inhibition of GCK (unknown origin) at 0.1 uM incubated for 30 mins in presence of [gamma-33P]ATP by multidrop micro reagent based assay relative to control
T1 sequence (whole entry): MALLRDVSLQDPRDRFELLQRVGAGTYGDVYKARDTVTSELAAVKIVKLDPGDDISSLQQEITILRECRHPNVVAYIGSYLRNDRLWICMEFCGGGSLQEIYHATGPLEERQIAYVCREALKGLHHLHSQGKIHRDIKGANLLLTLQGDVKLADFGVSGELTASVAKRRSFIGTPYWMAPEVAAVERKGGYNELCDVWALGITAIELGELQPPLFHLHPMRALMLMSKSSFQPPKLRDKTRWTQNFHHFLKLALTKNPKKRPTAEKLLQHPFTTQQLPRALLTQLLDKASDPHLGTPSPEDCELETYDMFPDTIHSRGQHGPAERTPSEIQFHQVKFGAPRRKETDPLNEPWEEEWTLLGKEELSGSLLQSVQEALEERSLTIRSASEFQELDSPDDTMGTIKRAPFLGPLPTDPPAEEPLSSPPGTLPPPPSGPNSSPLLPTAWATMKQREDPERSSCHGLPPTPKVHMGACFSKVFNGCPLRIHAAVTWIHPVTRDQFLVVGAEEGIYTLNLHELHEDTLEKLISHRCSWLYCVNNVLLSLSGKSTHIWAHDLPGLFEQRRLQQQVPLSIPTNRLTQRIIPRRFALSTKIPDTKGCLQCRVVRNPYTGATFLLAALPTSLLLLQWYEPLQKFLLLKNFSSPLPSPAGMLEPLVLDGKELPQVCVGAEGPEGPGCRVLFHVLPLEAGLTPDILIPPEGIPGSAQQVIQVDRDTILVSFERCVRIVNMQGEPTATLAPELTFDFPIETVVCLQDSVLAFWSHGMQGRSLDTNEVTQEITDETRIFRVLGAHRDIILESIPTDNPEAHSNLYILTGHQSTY

Mitogen-activated protein kinase 8 (Homo sapiens), sequence (P45983 whole entry): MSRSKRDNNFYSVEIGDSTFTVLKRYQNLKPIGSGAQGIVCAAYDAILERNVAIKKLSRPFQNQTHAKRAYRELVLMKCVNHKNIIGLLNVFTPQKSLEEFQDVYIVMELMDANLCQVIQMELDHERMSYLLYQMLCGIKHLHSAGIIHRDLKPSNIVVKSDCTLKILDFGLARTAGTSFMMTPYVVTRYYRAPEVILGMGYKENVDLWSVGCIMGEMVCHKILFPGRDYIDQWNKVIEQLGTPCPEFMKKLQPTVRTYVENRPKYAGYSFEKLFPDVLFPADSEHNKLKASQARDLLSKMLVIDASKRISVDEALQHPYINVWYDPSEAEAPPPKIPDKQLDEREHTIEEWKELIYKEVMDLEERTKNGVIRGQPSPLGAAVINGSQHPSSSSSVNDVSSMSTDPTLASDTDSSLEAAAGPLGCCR
Leucine-rich repeat serine/threonine-protein kinase 2 (Mus musculus), sequence (Q5S006 whole entry, the tested form may be a part): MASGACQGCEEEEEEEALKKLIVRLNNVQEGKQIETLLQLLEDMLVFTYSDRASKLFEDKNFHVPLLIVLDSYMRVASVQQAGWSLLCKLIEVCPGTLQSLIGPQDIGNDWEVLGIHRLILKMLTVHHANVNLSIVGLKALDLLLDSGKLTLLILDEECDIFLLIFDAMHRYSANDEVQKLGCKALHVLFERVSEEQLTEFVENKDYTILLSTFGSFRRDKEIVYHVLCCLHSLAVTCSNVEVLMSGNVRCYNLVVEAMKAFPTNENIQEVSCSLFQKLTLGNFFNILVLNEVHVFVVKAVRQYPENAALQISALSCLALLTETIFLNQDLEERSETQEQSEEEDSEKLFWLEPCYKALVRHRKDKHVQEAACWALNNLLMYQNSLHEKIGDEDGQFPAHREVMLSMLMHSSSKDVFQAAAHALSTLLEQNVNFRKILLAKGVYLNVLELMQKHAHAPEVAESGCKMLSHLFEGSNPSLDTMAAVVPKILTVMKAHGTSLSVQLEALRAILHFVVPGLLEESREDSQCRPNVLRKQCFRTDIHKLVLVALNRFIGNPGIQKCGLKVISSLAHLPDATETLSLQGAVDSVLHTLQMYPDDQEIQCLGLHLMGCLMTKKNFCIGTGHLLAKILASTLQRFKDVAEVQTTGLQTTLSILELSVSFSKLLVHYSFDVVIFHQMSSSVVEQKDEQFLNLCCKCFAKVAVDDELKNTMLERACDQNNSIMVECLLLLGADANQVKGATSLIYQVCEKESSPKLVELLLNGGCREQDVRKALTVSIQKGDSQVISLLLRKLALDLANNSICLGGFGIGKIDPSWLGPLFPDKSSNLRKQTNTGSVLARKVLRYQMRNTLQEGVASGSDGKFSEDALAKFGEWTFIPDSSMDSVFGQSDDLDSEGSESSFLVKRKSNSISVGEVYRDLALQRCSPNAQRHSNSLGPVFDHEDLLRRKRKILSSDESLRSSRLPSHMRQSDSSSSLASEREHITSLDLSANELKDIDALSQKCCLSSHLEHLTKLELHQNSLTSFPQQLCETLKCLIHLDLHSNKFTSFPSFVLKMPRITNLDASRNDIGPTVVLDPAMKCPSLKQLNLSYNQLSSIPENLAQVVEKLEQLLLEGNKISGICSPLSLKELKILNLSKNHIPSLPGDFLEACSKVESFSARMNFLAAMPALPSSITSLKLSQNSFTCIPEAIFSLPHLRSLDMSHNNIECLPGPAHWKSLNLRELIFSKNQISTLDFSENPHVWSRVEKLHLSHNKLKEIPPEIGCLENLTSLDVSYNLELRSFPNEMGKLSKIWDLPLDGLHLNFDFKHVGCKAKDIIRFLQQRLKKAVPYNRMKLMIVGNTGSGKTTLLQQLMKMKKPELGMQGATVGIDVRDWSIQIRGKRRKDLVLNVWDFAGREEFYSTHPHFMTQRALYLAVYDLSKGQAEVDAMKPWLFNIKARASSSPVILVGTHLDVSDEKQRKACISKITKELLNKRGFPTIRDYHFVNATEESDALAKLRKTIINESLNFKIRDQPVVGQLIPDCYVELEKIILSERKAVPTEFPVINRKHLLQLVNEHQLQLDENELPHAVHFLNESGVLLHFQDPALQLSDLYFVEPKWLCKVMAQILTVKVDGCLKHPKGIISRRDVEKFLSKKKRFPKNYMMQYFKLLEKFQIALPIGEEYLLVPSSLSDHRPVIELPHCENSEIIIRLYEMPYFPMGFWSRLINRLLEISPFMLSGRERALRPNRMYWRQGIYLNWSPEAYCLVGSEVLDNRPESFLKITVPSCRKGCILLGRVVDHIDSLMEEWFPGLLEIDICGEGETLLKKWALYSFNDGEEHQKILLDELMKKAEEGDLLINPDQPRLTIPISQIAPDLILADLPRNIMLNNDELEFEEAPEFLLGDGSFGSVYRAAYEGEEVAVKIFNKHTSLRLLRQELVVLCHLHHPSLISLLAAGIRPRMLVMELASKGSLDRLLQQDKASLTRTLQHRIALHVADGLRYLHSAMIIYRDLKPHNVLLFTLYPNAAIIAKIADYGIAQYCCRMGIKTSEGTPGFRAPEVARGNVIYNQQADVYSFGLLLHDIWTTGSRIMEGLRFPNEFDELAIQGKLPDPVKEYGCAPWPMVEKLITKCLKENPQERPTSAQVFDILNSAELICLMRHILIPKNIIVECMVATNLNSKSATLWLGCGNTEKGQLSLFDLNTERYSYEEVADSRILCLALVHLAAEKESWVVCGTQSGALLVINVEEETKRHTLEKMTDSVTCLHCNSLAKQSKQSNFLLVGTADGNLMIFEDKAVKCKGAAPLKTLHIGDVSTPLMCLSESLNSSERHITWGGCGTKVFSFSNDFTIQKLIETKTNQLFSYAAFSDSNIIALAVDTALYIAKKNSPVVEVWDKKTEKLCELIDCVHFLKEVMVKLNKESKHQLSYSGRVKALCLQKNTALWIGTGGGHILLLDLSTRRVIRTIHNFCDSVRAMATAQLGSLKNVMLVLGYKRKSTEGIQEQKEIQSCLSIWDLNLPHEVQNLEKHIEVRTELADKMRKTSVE
Serine/threonine-protein kinase Nek6 (Homo sapiens), sequence (Q9HC98 whole entry): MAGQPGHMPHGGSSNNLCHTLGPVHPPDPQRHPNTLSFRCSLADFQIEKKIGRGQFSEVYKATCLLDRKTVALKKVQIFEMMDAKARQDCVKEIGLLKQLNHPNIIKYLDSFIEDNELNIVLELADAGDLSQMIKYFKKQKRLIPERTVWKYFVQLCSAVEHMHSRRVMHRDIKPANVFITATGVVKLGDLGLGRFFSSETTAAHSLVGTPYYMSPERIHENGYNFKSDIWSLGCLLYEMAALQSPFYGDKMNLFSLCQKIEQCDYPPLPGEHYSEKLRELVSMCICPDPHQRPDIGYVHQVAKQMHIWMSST
Mitogen-activated protein kinase 13 (Homo sapiens), sequence (O15264 whole entry): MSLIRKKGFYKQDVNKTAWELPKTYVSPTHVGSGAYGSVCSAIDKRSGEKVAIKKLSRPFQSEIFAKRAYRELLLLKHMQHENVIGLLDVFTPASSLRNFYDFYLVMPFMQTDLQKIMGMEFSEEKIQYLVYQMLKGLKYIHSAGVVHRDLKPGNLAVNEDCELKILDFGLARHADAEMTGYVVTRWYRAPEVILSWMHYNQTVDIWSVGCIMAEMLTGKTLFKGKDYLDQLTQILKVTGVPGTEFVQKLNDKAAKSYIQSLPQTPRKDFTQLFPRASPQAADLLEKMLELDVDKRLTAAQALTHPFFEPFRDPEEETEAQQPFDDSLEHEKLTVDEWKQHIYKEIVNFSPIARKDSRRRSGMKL
Serine/threonine-protein kinase D1 (Homo sapiens), sequence (Q15139 whole entry, looked up): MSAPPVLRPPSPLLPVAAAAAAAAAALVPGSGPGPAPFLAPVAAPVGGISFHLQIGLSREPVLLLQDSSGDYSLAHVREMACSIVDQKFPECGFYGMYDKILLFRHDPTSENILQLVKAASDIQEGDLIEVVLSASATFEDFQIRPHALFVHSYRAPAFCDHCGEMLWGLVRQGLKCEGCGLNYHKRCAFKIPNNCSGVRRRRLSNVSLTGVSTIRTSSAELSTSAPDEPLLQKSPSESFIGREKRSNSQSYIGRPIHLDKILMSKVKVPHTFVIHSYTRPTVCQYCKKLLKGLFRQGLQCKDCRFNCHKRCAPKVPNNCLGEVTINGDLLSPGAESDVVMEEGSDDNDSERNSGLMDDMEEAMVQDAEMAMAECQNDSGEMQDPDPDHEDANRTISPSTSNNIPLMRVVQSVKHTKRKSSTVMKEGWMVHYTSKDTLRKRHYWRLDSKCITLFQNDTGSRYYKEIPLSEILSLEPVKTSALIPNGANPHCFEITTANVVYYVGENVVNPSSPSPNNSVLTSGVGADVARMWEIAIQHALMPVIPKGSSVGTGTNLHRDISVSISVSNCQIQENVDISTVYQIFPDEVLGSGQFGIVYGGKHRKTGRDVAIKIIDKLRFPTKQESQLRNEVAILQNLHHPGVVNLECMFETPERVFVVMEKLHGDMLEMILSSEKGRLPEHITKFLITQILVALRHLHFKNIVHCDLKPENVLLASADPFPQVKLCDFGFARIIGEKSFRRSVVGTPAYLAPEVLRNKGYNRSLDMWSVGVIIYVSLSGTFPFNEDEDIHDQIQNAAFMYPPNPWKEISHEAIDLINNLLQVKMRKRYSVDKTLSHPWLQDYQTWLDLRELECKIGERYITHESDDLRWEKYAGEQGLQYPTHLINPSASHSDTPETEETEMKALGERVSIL
Serine/threonine-protein kinase 26 (Homo sapiens), sequence (Q9P289 2-416 limits assumed): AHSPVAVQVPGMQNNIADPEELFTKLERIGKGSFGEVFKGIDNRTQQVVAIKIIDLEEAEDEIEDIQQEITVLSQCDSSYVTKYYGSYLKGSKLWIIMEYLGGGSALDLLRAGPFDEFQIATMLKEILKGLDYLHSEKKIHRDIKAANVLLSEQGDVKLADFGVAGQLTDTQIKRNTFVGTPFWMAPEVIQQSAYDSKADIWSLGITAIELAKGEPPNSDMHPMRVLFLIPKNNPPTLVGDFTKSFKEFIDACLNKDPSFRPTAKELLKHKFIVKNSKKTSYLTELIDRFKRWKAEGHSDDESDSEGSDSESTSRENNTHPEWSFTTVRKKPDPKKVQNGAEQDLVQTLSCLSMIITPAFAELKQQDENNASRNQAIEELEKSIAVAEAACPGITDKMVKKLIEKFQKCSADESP

C[C@@H](N)[C@H]1CC[C@H](C(=O)Nc2ccncc2)CC1
inhibition [1]: 22% | residual activity [2]: 106% | residual activity [3]: 106% | inhibition [4]: 67% | residual activity [5]: 80% | inhibition [6]: 20% | residual activity [7]: 89% | residual activity [8]: 52% | residual activity [9]: 86% | residual activity [10]: 94%

Cc1cncc2cccc(S(=O)(=O)N3CCCNC[C@@H]3C)c12
residual activity [11]: 84% | inhibition [12]: Active | IC50 [13]: 3.3 µM

O=S(=O)(c1cccc2cnccc12)N1CCCNCC1 [FASUDIL]
residual activity [3]: 115% | residual activity [5]: 107% | inhibition [14]: 82%

CC1=C(C(=O)Nc2cc3cn[nH]c3cc2F)C(c2ccc(C(F)(F)F)cc2)CC(=O)N1 (stereo unspecified)
residual activity [11]: 82% | residual activity [15]: 111% | residual activity [16]: 106% | inhibition [17]: inactive

CCN(CC)CCNC(=O)c1c(C)[nH]c(/C=C2\C(=O)Nc3ccc(F)cc32)c1C
inhibition [18]: 45%
